Experimental data as given in PubChem BioAssay.
Calls of active or inactive are those of the source.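 The calls were made as follows, unless noted: active = fluorescence slope after compound addition differing from the mean of all screened samples at 99.7% confidence, in either direction; inactive = the rest.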

What was measured:
[1] = inhibitors of TNFa-induced NFkB p65 translocation, primary screen, imaging, HUVEC, MLSMR starter and 10KST1 sets (AID 438;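 active = inhibition above 20% together with a positive visual image hit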;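 also: compound added about 3h40 before a 20 min TNFalpha stimulation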;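 as to inhibition: signal is the nuclear over cytoplasmic p65 intensity ratio per well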); conditions: HUVEC TNFa-induced p65 nuclear translocation; cell count: measured here: nuclei count (cytotoxicity indicator), at 2.08 µM; inhibition: at 2 µM, stronger effect = higher value, 0% TNFa-plus-vehicle, 100% no-TNFa wells
[2] = endothelial E-selectin expression blockers – imaging, HUVEC, immunofluorescence, MLSMR starter and 10KST1 sets, primary screen (AID 487;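 active = visually confirmed hit in the image check and inhibition above 20%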;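 as to inhibition: signal is fraction of cell area covered by stained E-selectin grains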;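 as to nuclei count: 100% = median nuclei count of all wells on the same plate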); conditions: HUVEC TNFalpha-induced E-selectin immunofluorescence imaging, at 2 µM; inhibition: stronger effect = higher value; nuclei count: measured here: cell number, toxicity
[3] = Primary imaging screen for DUSP6 inhibitors that restore phospho-Erk in transfected HeLa cells, chemical complementation (AID 609;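 active = compounds giving at least 50% inhibition in the cell-based MKP-3 phosphatase rescue imaging test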;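 as to inhibition: phospho-Erk level distribution per well compared with pooled transfected vehicle control wells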); conditions: HeLa MKP-3 transfected, phospho-Erk imaging KS statistic, at 10 µM, cells stimulated with TPA for 15 min
[4] = biological target: Dual specificity protein phosphatase 6 (Homo sapiens) (UniProt Q16828); assay: as above; conditions: HeLa MKP-3 transfected, phospho-Erk imaging KS statistic; at 10 µM; stronger effect = higher value; cells stimulated with TPA for 15 min
Dual specificity protein phosphatase 6 (Homo sapiens), sequence (Q16828 whole entry, looked up): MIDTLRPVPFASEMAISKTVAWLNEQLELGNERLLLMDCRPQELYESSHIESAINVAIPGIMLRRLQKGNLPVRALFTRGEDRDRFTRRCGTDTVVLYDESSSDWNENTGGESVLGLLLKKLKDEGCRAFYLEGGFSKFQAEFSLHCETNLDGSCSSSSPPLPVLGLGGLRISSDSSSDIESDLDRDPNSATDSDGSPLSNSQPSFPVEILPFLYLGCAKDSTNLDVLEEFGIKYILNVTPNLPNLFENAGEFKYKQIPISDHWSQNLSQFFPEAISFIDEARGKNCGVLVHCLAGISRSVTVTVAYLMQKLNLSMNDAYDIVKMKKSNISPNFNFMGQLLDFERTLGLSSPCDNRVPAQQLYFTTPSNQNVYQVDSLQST

[5] = biological target: Voltage-gated potassium channel subunit beta-2 (Rattus norvegicus) (UniProt P62483); assay: inhibitors of rat Kvbeta2 reductase activity – biochemical, NADPH fluorescence, primary screen (AID 622;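 active = fluorescence slope higher than the sample average by over 3 SD, cut at about -0.22 in these data, passing the limit was not always enough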;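 also: slope of raw intensity against log time taken from 70 to 1610 s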); conditions: recombinant KvBeta, 4-cyanobenzaldehyde reduction, at 10 µM, stronger effect = higher value
Voltage-gated potassium channel subunit beta-2 (Rattus norvegicus), sequence (P62483 whole entry, looked up): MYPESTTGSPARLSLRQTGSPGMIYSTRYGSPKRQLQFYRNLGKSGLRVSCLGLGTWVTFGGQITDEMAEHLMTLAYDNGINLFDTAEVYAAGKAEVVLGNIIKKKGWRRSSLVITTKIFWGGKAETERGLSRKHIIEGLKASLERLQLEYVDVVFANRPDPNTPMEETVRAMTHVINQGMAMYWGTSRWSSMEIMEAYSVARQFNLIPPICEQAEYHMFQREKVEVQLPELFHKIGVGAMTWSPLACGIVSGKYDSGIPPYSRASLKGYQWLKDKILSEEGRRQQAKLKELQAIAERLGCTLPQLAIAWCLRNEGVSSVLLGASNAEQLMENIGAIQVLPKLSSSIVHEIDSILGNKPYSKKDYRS

[6] = biological target: Voltage-gated potassium channel subunit beta-2 (Rattus norvegicus) (UniProt P62483); assay: enhancers of rat Kvbeta2 NADPH turnover – biochemical, NADPH fluorescence, primary screen (AID 623;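 active = NADPH fluorescence slope more negative than the mean of all samples by about 3 SD, 99.7% confidence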;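 also: fluorescence intensity change per second fitted from 20 to 320 s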); conditions: Recombinant KvBeta, NADPH fluorescence decrease slope, 10 min; at 10 µM; stronger effect = lower value
[7] = biological target: Alpha-2C adrenergic receptor (Homo sapiens) (UniProt P18825); assay: compounds altering alpha2C-coupled GIRK flux – cell-based, HEK293 alpha2C/GIRK1/2, thallium flux, primary screen (AID 624); conditions: thallium flux BTC fluorescence, at 10 µM, actives lie on both sides;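 also: slope of fluorescence ratio to pre-addition baseline per second over 15 to 24 s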
Alpha-2C adrenergic receptor (Homo sapiens), sequence (P18825 whole entry, looked up): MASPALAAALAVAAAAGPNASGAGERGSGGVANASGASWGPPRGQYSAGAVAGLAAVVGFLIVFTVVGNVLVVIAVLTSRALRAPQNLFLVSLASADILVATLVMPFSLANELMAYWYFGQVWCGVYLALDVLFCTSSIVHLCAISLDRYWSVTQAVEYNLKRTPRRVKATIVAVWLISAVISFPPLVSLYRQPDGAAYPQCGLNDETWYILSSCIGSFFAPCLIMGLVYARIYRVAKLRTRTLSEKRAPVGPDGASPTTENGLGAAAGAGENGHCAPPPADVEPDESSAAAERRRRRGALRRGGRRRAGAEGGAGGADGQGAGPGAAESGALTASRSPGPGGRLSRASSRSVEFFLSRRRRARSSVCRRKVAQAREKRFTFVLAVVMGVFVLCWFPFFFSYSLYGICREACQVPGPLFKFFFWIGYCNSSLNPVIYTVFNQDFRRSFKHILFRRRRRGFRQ

[8] = inhibitors of larval lipid processing in zebrafish, primary screen, whole organism, PED6 fluorescence, gall bladder and intestine (AID 686;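 active = a full or partial loss of lipid-probe fluorescence in the fish gall bladder, intestine or both, judged by eye; inactive = no fluorescence loss, or compound toxic to the fish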;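 also: larvae 5 to 7 days old with five fish per well; signal comes from phospholipase A2 cleavage of quenched PED6 carried via bile; overnight exposure to compound and PED6 before scoring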); conditions: Zebrafish larvae PED6 lipid processing, fluorescence scoring; screened at 20 µM (by protocol)
Procedure, shortened: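 Test system – live zebrafish larvae aged 5-7 days, whole organism · Buffer or medium – E3 fish medium · Reagent – quenched phospholipase substrate PED6, 100 nM final, ingested by larvae · Doses – 20 µM single dose · Incubation – overnight compound and PED6 incubation · Technique – visual fluorescence microscopy scoring of gall bladder, gut · Read-out basis – visual per-well fluorescence inhibition score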

[9] = loss of swimming-algae plug formation – whole organism, Chlamydomonas reinhardtii, WT vs cilia-less mutant, absorbance, 96-well, primary screen (AID 463189;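 active = inhibition at or above 50% relative to wild type and mutant plate controls; inactive = inhibition below 50%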;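 also: 0% = wild type cc124 cells in DMSO and 100% = ciliumless bld1 mutant cells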); conditions: Chlamydomonas reinhardtii gravitaxis, OD600 absorbance, 2 days; at 10 µM; stronger effect = higher value
[10] = measured here: cell density z-score
[11] = measured here: nuclear c-Myc green intensity z-score
[12] = measured here: nuclear pErk red intensity z-score, stronger effect = higher value

Row | SMILES | cell count [1] | inhibition [1] | inhibition [2] | nuclei count [2] [%] | z-score [3, 10] | z-score [3, 11] | z-score [3, 12] | inhibition [4] | fluorescence slope [5] | NADPH fluorescence slope [6] | slope [7] | outcome [8] | inhibition [9]
1 | Cn1c(SCC(=O)N2CCOCC2)nnc1-c1ccc(Cl)cc1Cl | 359 | -9.4% (inactive) | -17.3% (inactive) | 101 | 0.947 | -0.186 | -0.938 | 1.75% (inactive) | -0.453 (inactive) | 1.1e-05 (inactive) | 0.00668 (inactive) | inactive | -14.7% (inactive)
2 | Cc1nc2sc3c(c2c(=O)o1)CC(C)(C)OC3 | 555 | -9.6% (inactive) | 23.7% (inactive) | 115 | 0.476 | 1.45 | -1.12 | 7.7% (inactive) | -0.461 (inactive) | -1.1e-05 (inactive) | 0.0057 (inactive) | inactive | -15.1% (inactive)
3 | O=C(O)C1CSCN1S(=O)(=O)c1cccc2nsnc12 (stereo unspecified) | 539 | -8.4% (inactive) | -34% (inactive) | 120 | -0.369 | 1.2 | -0.893 | -11.5% (inactive) | -0.496 (inactive) | -5.5e-05 (inactive) | 0.00516 (inactive) | inactive | -1.08% (inactive)
4 | Cc1nc2c(=O)n(C)c(=O)[nH]c2n1Cc1ccccc1 | 465 | 3.5% (inactive) | -59.5% (inactive) | 153 | 0.739 | 0.0972 | 1.29 | -4.7% (inactive) | -0.394 (inactive) | -4.2e-05 (inactive) | 0.00601 (inactive) | inactive | -5.62% (inactive)
5 | Clc1ccc(-c2cn3c(n2)CCC3)cc1 | 567 | -16.9% (inactive) | 0.7% (inactive) | 171 | -1.6 | 1.21 | 1.33 | -6.86% (inactive) | -0.504 (inactive) | -9.3e-05 (inactive) | 0.00501 (inactive) | inactive | 3.42% (inactive)
6 | Cc1coc2c(O)cc3c(c12)OC1(N2CCCCC2)C(=O)NCCCC31 (stereo unspecified) | 537 | -25.4% (inactive) | -78.3% (inactive) | 144 | -0.8 | 0.13 | 2.15 | -15% (inactive) | -0.515 (inactive) | -4.3e-05 (inactive) | 0.00313 (inactive) | inactive | 19.5% (inactive)
7 | Cc1nccn1-c1cc(C(C)C)c(C#N)c2nc3ccccc3n12 | 468 | -22.6% (inactive) | -68.2% (inactive) | 140 | 1.43 | -0.347 | -0.664 | 8.31% (inactive) | -0.524 (inactive) | -2.8e-05 (inactive) | 0.0063 (inactive) | inactive | 23% (inactive)
8 | N#CC1=C(N)NC(SCc2ccc(Cl)cc2)=C(C#N)C12CCCCC2 | 630 | -23% (inactive) | 44.1% (inactive) | 180 | 0.0253 | -0.669 | 0.519 | 1.04% (inactive) | -0.409 (inactive) | -5.9e-05 (inactive) | 0.00372 (inactive) | inactive | 18.9% (inactive)
9 | OC(CNCCCN1CCCCC1)COc1ccccc1 (stereo unspecified) | 630 | -6.2% (inactive) | -169% (inactive) | 178 | -0.145 | 0.177 | 0.518 | 17% (inactive) | -0.512 (inactive) | -7.1e-05 (inactive) | 0.00429 (inactive) | inactive | 5.42% (inactive)
10 | Cn1cc(Br)cc2nc(C(F)(F)F)nc1-2 | 534 | -11.2% (inactive) | -143% (inactive) | 133 | 0.955 | -1.14 | -0.53 | 29.7% (inactive) | -0.532 (inactive) | -2.5e-05 (inactive) | 0.00656 (inactive) | inactive | 20% (inactive)
11 | C=CCn1c(=S)[nH]c2ccccc2c1=O | 649 | 1.8% (inactive) | -30.6% (inactive) | 130 | -0.515 | 0.859 | 0.00467 | 5.57% (inactive) | -0.46 (inactive) | -0.000371 (inactive) | 0.00865 (inactive) | inactive | -14.1% (inactive)
12 | CC(=O)N/C(=N/c1nc(C)cc(C)n1)Nc1ccc(NC(C)=O)cc1 | 647 | 3.8% (inactive) | -35% (inactive) | 154 | 1.7 | -1.09 | -1.09 | -1.12% (inactive) | -0.509 (inactive) | -6.6e-05 (inactive) | 0.00481 (inactive) | inactive | 1.67% (inactive)
13 | COC(=O)c1ccc(=O)n(Cc2ccc3c(c2)OCO3)c1 | 394 | -2.1% (inactive) | -128% (inactive) | 137 | 2.55 | 0.425 | -1.58 | 2.46% (inactive) | -0.427 (inactive) | -4.6e-05 (inactive) | 0.00627 (inactive) | inactive | -6.36% (inactive)
14 | Cn1cc(C(=O)NCN2CCCCC2)c2ccccc21 | 637 | -1.9% (inactive) | 33.7% (inactive) | 201 | 0.345 | -0.8 | -0.0314 | -5.89% (inactive) | -0.45 (inactive) | -0.000261 (inactive) | 0.00517 (inactive) | inactive | -12.4% (inactive)
15 | O=C1OC(Nc2ccc(Br)cc2F)c2ccccc21 (stereo unspecified) | 426 | -1.6% (inactive) | -16.9% (inactive) | 149 | 0.057 | -0.568 | 0.211 | -2.91% (inactive) | -0.383 (inactive) | -4.6e-05 (inactive) | 0.00575 (inactive) | inactive | -4.19% (inactive)
16 | COc1cccc(C(=O)N2CCN(S(=O)(=O)Cc3ccccc3)CC2)c1OC | 424 | -16.3% (inactive) | -254% (inactive) | 195 | 0.309 | -0.845 | -0.459 | 12.7% (inactive) | -0.291 (inactive) | 1.9e-05 (inactive) | 0.00419 (inactive) | inactive | 17.5% (inactive)
17 | C=CCOc1nc2c(c(=O)n(C)c(=O)n2C)n1Cc1ccc(Cl)cc1Cl | 555 | 1.8% (inactive) | -31.1% (inactive) | 103 | -0.56 | -0.295 | 0.979 | -6.48% (inactive) | -0.591 (inactive) | -4.9e-05 (inactive) | 0.00522 (inactive) | inactive | 4.68% (inactive)
18 | CSc1sc(C(=O)O)c2c1C(=O)CCC2 | 562 | -4.6% (inactive) | -163% (inactive) | 186 | -0.487 | 1.05 | 0.511 | 5.65% (inactive) | -0.486 (inactive) | -0.000199 (inactive) | 0.00495 (inactive) | inactive | -9.07% (inactive)
19 | CCN(CC)CCNC(=O)c1c(C)oc2cc(Br)c(OC)cc12 | 496 | -8.7% (inactive) | -70.3% (inactive) | 112 | 2.28 | 0.845 | -0.848 | 15.8% (inactive) | -0.55 (inactive) | -3.1e-05 (inactive) | 0.0063 (inactive) | inactive | -1.94% (inactive)
20 | CN1c2ccccc2N(C)C1c1c(O)ccc2ccccc12 | 340 | -22% (inactive) | -387% (inactive) | 180 | 0.38 | -1.52 | 0.412 | -2.07% (inactive) | -0.407 (inactive) | -4.1e-05 (inactive) | 0.00586 (inactive) | inactive | 1.66% (inactive)
21 | CC(C)CC(=O)Nc1ncnc2c1C(=O)CC(C)(C)C2 | 635 | -9.9% (inactive) | 35.4% (inactive) | 167 | 0.463 | -0.408 | 0.517 | 1.12% (inactive) | -0.413 (inactive) | -5.4e-05 (inactive) | 0.00518 (inactive) | inactive | -3.52% (inactive)
22 | COC(=O)CC1=NC(=O)CS1 | 690 | -4.3% (inactive) | -84.4% (inactive) | 164 | -1.27 | 0.428 | 1.11 | -7.28% (inactive) | -0.41 (inactive) | -8.9e-06 (inactive) | 0.00544 (inactive) | inactive | -1.11% (inactive)
23 | N#Cc1c(-c2ccco2)cc(C2CC2)nc1N | 528 | -3.5% (inactive) | -51.8% (inactive) | 107 | -1.1 | -0.229 | -0.103 | -1.12% (inactive) | -0.43 (inactive) | -0.00027 (inactive) | 0.00359 (inactive) | inactive | -5.69% (inactive)
24 | COCCCNc1nc2c(c(=O)n(C)c(=O)n2C)n1Cc1cccc(OC)c1 | 434 | -9.7% (inactive) | -93.1% (inactive) | 190 | 2.25 | -1.46 | -1.41 | 4.37% (inactive) | -0.325 (inactive) | 1.1e-05 (inactive) | 0.00428 (inactive) | inactive | -3.39% (inactive)
25 | COc1ccc(/C=N/n2cncn2)cc1COc1ccc(NC(C)=O)cc1 | 307 | -11.9% (inactive) | -81.9% (inactive) | 99.2 | 1.57 | 0.491 | -0.528 | 24.3% (inactive) | -0.402 (inactive) | 3.3e-05 (inactive) | 0.00513 (inactive) | inactive | -6.96% (inactive)
26 | COc1ccc(C2=CC(c3cccc(OC)c3)n3nnnc3N2)cc1 (stereo unspecified) | 539 | -14.8% (inactive) | -119% (inactive) | 145 | 2.98 | -1.71 | -0.495 | 13.7% (inactive) | -0.474 (inactive) | -6.4e-05 (inactive) | 0.00383 (inactive) | inactive | 6.7% (inactive)
27 | CCn1c(SCC(=O)O)nc2sc3c(c2c1=O)CCC3 | 664 | -3.3% (inactive) | 9.9% (inactive) | 171 | -0.751 | -1.02 | -0.615 | 2.71% (inactive) | -0.405 (inactive) | -5.6e-05 (inactive) | 0.00483 (inactive) | inactive | -0.935% (inactive)
